Experimental findings from ChEMBL document CHEMBL5380838, “Novel Aryl Sulfonamide Derivatives as NLRP3 Inflammasome Inhibitors for the Potential Treatment of Cancer” (J Med Chem, 2023) are described below.

Data set [1] is described as follows: Metabolic stability in mouse liver microsomes assessed as half life measured per mg protein at 1 uM measured upto 60 mins by LC-MS/MS analysis. The data set is classed as ADME, Microsome. In short, it runs like this: (§1)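 Pooled human or CD-1 male mouse liver microsomes at 0.5 mg/mL with test compound 1 µM in 50 mM phosphate pH 7.4 and 3 mM MgCl2, preincubated 10 min at 37 °C. Percent parent remaining vs 0 min measured by LC-MS/MS. Cli = k/microsomal conc. × 1000; mean ± SD, n = 2.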

The nature of data set [2]: Cmax in C57BL/6 mouse at 25 mg/kg, ip measured for 0.083 to 24 hrs by LC-MS/MS analysis. The data set is classed as ADME, organism-based. The arrangement: time upper 24 hrs, dose 25 mg/kg, time lower 0.083 hrs, route ip. The note with it: in vivo. Put shortly:
(§2)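 Female C57BL/6 mice, 8 weeks old, 25–30 g, given a single IP dose of 25 mg/kg. Sampling at 5 and 20 min and 1, 2, 3, 6, 8 and 24 h, 3 mice per timepoint; Li-heparin plasma from the cava vein. ACN/MeOH precipitation with diclofenac internal standard, then LC-MS/MS in ESI(−) MRM mode, range 1–2000 ng/mL. Noncompartmental analysis, linear trapezoidal AUC.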

In data set [3] the test system is B16-F10. Kind of data set: Effect on pro-IL-1beta expression in cytosolic luciferase-transfected mouse B16-F10 cells xenografted in C57BL/6 mouse at 25 mg/kg, ip administered thrice weekly measured after 14 days by Western blot analysis. The class given is functional, organism-based. The note with it: time 14.0 day. In short, it runs like this:
(§3)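 Tumors from luciferase-expressing B16-F10 grafts in C57BL/6 mice, dosed IP at 25 mg/kg thrice weekly (DMSO controls), were excised at endpoint and homogenized in sucrose/HEPES/IGEPAL lysis buffer. Lysates were western blotted and bands expressed as fold ratio over β-actin (n = 5).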
On the technique in general: A western blot detects proteins with antibodies after separation by electrophoresis.

Data set [4] is described as follows: Tlast in C57BL/6 mouse at 25 mg/kg, ip measured for 0.083 to 24 hrs by LC-MS/MS analysis. The data set is classed as ADME, organism-based. The note with it: in vivo, time 0.083-24 hrs. In short, it runs like this:
as §2

The nature of data set [5]: Clast in C57BL/6 mouse at 25 mg/kg, ip measured for 0.083 to 24 hrs by LC-MS/MS analysis. The data set is classed as ADME, organism-based. The note with it: in vivo, time 0.083-24 hrs. In short, it runs like this: as §2
Data set [6] concerns Mus musculus. The experiment in a line: Antiinflammatory activity in LPS-induced C57BL/6 mouse assessed as reduction in IL-1beta production in plasma at 25 mg/kg, ip pretreated for 30 mins followed by LPS induction measured after 4 hrs by ELISA method. The note with it: time 4.5 hrs. The data set is classed as functional, organism-based. Put shortly:
(§4)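 C57BL/6 mice given inhibitor 25 mg/kg IP (vehicle DMSO) 30 min before IP LPS 1 mg/kg; after 4 h, peritoneal exudate and blood collected, plasma from centrifugation 1000g 15 min 4 °C; IL-1β measured by ELISA; mean ± SEM of three independent experiments.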
In general terms: An ELISA detects its analyte on a solid surface through an enzyme-linked reagent.

A short description of data set [7]: Half life in C57BL/6 mouse at 25 mg/kg, ip measured for 0.083 to 24 hrs by LC-MS/MS analysis. The note with it: in vivo, time 0.083-24 hrs. The class given is ADME, organism-based. Put shortly: as §2
Data set [8] deals with B16-F10. The experiment in a line: Antiproliferative activity against LPS-treated mouse B16-F10 cells co-cultured with mouse peritoneal macrophages assessed as decrease in cell growth at 1 uM incubated for 30 mins followed by ATP stimulation for 1 hr measured after 48 hrs by cell counting method. The data set is classed as functional, cell-based. The note with it: time 49.5 hrs. Put shortly:
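Transwell co-culture (0.4 µm pores), 48 h: peritoneal macrophages from C57BL/6 mice (2 × 10^5, lower well) primed with LPS 1 µg/mL 2 h, then DMSO or compound 1 µM 30 min, then ATP 1 h; B16-F10 cells (2 × 10^3) in upper insert; tumor cells removed after 48 h and counted by image-based cytometer.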

Data set [9] is described as follows: Metabolic stability in human liver microsomes assessed as intrinsic clearance measured per mg protein at 1 uM measured upto 60 mins by LC-MS/MS analysis. The data set is classed as ADME, Microsome. The note with it: read-out: CLH. Put shortly:
as §1
A general note: Liver microsomes are vesicles of endoplasmic reticulum, rich in cytochrome P450 enzymes.

A short description of data set [10]: AUC in C57BL/6 mouse at 25 mg/kg, ip measured for 0.083 to 24 hrs by LC-MS/MS analysis. The note with it: in vivo.
For data set [11], the system named is Mus musculus. Kind of data set: Antiinflammatory activity in LPS-induced C57BL/6 mouse assessed as reduction in IL-1beta production in peritoneal exudate at 25 mg/kg, ip pretreated for 30 mins followed by LPS induction measured after 4 hrs by ELISA method. The data set is classed as functional, organism-based. The note with it: time 4.5 hrs. In short, it runs like this: as §4

The subject of data set [12] is B16-F10. Kind of data set: Effect on ASC expression in cytosolic luciferase-transfected mouse B16-F10 cells xenografted in C57BL/6 mouse at 25 mg/kg, ip administered thrice weekly measured after 14 days by Western blot analysis. The class given is functional, organism-based. The note with it: time 14.0 day. In short, it runs like this: as §3
In data set [13] the test system is B16-F10. The experiment in a line: Effect on cleaved caspase-1 expression in cytosolic luciferase-transfected mouse B16-F10 cells xenografted in C57BL/6 mouse at 25 mg/kg, ip administered thrice weekly measured after 14 days by Western blot analysis. The data set is classed as functional, organism-based. The note with it: time 14.0 day. Put shortly: as §3
The test system of data set [14] is BMDM. Kind of data set: Effect on AIM2 inflammasome activation in LPS-treated mouse BMDM cells assessed as IL-1beta release at 1 uM incubated for 30 mins followed by Poly (dA:dT) stimulation for 4 hrs by ELISA method. The note with it: time 270.0 min. The class given is functional, cell-based. In short, it runs like this:
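BMDMs primed with LPS 100 ng/mL for 3 h, then compound 1 µM in serum-free medium for 30 min, then poly(dA:dT) 1 µg/mL transfected with lipofectamine 2000 for 4 h; supernatant mouse IL-1β by ELISA.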

A short description of data set [15]: Metabolic stability in mouse liver microsomes assessed as intrinsic clearance measured per mg protein at 1 uM measured upto 60 mins by LC-MS/MS analysis. The class given is ADME, Microsome. The note with it: read-out: CLH. In short, it runs like this:
as §1

Data set [16] has as its system B16-F10. Kind of data set: Antiproliferative activity against cytosolic luciferase-transfected mouse B16-F10 cells xenografted in C57BL/6 mouse assessed as effect on cell growth at 25 mg/kg, ip administered thrice weekly measured after 5 days. The data set is classed as functional, organism-based. The note with it: time 5.0 day.
Data set [17] has as its system BMDM. Kind of data set: Effect on NLRC4 inflammasome activation in LPS-treated mouse BMDM cells assessed as IL-1beta release at 1 uM incubated for 30 mins followed by Salmonella typhimurium flagellin stimulation for 2 hrs by ELISA method. The class given is functional, cell-based. The note with it: time 150.0 min. In short, it runs like this: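 BMDMs primed with LPS 100 ng/mL for 3 h, then compound 1 µM in serum-free medium for 30 min, then flagellin 100 ng/mL for 2 h; supernatant mouse IL-1β by ELISA.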

Data set [18] in a line: Metabolic stability in human liver microsomes assessed as half life measured per mg protein at 1 uM measured upto 60 mins by LC-MS/MS analysis. The data set is classed as ADME, Microsome. Put shortly: as §1
Data set [19] deals with THP-1. The experiment in a line: Suppression of NLRP3 expression in LPS-treated human THP-1 cells at 1 to 1000 nM incubated for 30 mins followed by ATP stimulation for 1 hr […]. The data set is classed as functional, cell-based. The note with it: dose 1-1000 nM, time 90.0 min.
Data set [20] deals with THP-1. The experiment in a line: Suppression of caspase-1 p10 expression in LPS-treated human THP-1 cells at 1 to 1000 nM incubated for 30 mins followed by ATP stimulation for 1 hr […]. The class given is functional, cell-based. The note with it: dose 1-1000 nM, time 90.0 min.
In data set [21] the test system is BMDM. Kind of data set: Effect on NLRP3-ASC interaction in LPS-treated mouse BMDM cells at 1 uM incubated for 30 mins followed by ATP stimulation for 1 hr by co-immunoprecipitation based Western blot analysis. The class given is functional, cell-based. The note with it: time 90.0 min. Put shortly: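 BMDMs (1 × 10^7) primed with LPS 2 h, treated 1 µM compound 30 min, then ATP 1 h; lysed in HEPES/NaCl/glycerol/EDTA/0.5% Triton buffer with protease/phosphatase inhibitors; NLRP3–ASC co-immunoprecipitation, bait eluted in Laemmli buffer, western blot; representative of three independent experiments.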

The test system of data set [22] is THP-1. The experiment in a line: Suppression of pro-IL-1beta expression in LPS-treated human THP-1 cells at 1 to 1000 nM incubated for 30 mins followed by ATP stimulation for 1 hr […]. The note with it: dose 1-1000 nM, time 90.0 min. The data set is classed as functional, cell-based.

Broadly, the half-life is how long it takes for the measured level to halve. For orientation: Cmax means the highest concentration seen after dosing. The term AUC denotes concentration integrated over time.

Calls of active or inactive are those of the source. The rule behind the calls is not given here.

`CC(C)[C@H](NS(=O)(=O)c1ccc([N+](=O)[O-])cc1)C(=O)Nc1c2c(cc3c1CCC3)CCC2`: the figures for the half-life at 1 µM in [1] and in data set [18] were 4.8 h and 0.508 h, respectively. Besides, the Cmax in data set [2] turned out to be 1670 ng/mL. For the same molecule, the outcome in data set [3], in data set [12], in data set [13], in data set [14], in data set [16] and in data set [17] was inactive. For the same molecule, the result in data set [19], in data set [21] and in data set [22] was inactive. The molecule further had a Tlast in [4] of 24 h. The same molecule yielded a Clast in [5] of 67 ng/mL. In addition, the outcome in [6], in data set [8], in data set [11] and in data set [20] was Active. The half-life in data set [7] was 9.5 h. Moreover, the figures for the microsomal CLint at 1 µM in data set [9] and in data set [15] were 45.8 µL/min/mg and 4.8 µL/min/mg, respectively. In data set [10], this molecule registered an AUC of 3880 ng/mL.hr.
